# hERG protect – compounds protecting human hERG from proarrhythmic drug block; Q12809; CHO-hERG, FluxOR thallium flux, dofetilide IC70 present; activation (rescue from dofetilide block), less the hit threshold, % at 10 µM; 310,000 compounds, 0.51% hits; AID 1511;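 active = activation above the mean of controls blocked by dofetilide plus 5 SD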;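 also: thallium influx through hERG after potassium depolarization seen as dye fluorescence rise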
# KCNQ1 block – blocks the human KCNQ1 potassium channel; P51787; CHO-K1 KCNQ1, FluxOR thallium flux fluorescence; hits give high values; B-score at 10 µM; 310,000 compounds, 1.3% hits; AID 2642;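 active = compounds whose thallium flux B-score, printed positive for inhibition, exceeds three library SD while starting fluorescence stays within three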;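 also: channel opened by potassium depolarization with thallium stimulus after 20 min compound exposure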
# KCNQ1 pot – human KCNQ1 channel potentiation or activation | CHO-K1 KCNQ1, thallium flux FluxOR fluorescence; hits give high values | AID 2648 | P51787 | 310,000 compounds, 0.35% hits | B-score at 10 µM;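 active = fluorescence ratio B-score, a plate-corrected score, at least three library SD, with initial intensity B-score within 5 SD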
#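 Doses: Single concentration per compound, DMSO matched to controls | Test system: KCNQ1-transfected CHO-K1 cells | Timing: 90 min dye loading and 20 min compound exposure, both at room temperature | Measured by: Kinetic FluxOR thallium fluorescence, 10-s 1-Hz baseline, 110-s post-stimulus read | Medium: Assay buffer with matched DMSO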
# KCC2 mod – modulators of human KCC2 chloride dependent transport; Q9H2X9; KCC2 cells, thallium flux FluoZin-2 fluorescence; B-score of Tl+ flux slope (higher = more flux/activation; lower = inhibition) at 10 µM; 190,000 compounds, 2.2% hits; AID 1456;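 active = thallium flux slope and its plate-corrected score both differing from the plate sample mean at a set confidence after two filtering rounds, in either direction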;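 also: slope of fluorescence scaled to starting intensity during 10 to 20 s after thallium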
# KCNK3 inh – human KCNK3 channel inhibition, primary screen; O14649; CHO-KCNK3 thallium flux, FluxOR fluorescence; hits give low values; B-score at 10 µM; 340,000 compounds, 0.84% hits;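 active = B-score under library mean minus 4 SD, starting fluorescence ratio at most library mean plus 5 SD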;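 also: more negative B-score means stronger inhibition of thallium flux through KCNK3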
# KCNK9 inh – human KCNK9 channel inhibition | B-score at 10 µM | Q9NPC2 | HEK293 KCNK9, FluxOR thallium flux fluorescence; hits give low values | 310,000 compounds, 1.2% hits;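 active = ratio B-score over 3 SD below the library mean, with starting fluorescence within 5 SD of its mean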;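 also: negative B-score means less thallium flux so channel inhibition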
# An asterisk follows results filed as active; i = inactive; . = no result given. An excerpt weighted towards active compounds, which were near 4.1% of everything screened.
SMILES,hERG protect,KCNQ1 block,KCNQ1 pot,KCC2 mod,KCNK3 inh,KCNK9 inh
CC1(C)C[C@H]2C=C(C=O)[C@]3(C=O)C[C@]3(C)[C@H]2C1,-21,i,21*,-3,i,i
Cc1ccccc1-[n+]1c(-c2ccccc2)cc(-c2ccccc2)cc1-c1ccccc1,-41,10*,i,.,i,i
Cc1ccc(OP(=O)(Nc2cccc(C)c2)Oc2ccc(C)cc2)cc1,-3,6*,i,.,i,i
CN1CCN(c2ccc(S(C)(=O)=O)cc2[N+](=O)[O-])CC1,-3,i,i,0.013,i,i
[O-]c1ccccc1-[n+]1c(-c2ccccc2)cc(-c2ccccc2)cc1-c1ccccc1,-41,6*,i,.,i,-7.4*
CCOC1=C(N2CC2)C(=O)C(OCC)=C(N2CC2)C1=O,.,.,.,.,i,.
CN1CCN(c2ccc([N+](=O)[O-])c3no[n+]([O-])c23)CC1,-36,10*,i,-1.6,i,i
C/C(=N\NC(=O)c1ccccc1O)c1c(O)n(C2CCCCC2)c(=O)[nH]c1=O,-15,6*,i,.,i,i
Cc1cccc(OP(=O)(Nc2cccnc2)Oc2cccc(C)c2)c1,-12,i,i,2,i,i
CCOc1cc2c(cc1OCC)-n1cccc1C(c1ccc(F)c(OC)c1)NC2 (stereo unspecified),-9,i,i,.,i,i
O=C1NC(=S)N(c2ccc(F)cc2)C(=O)/C1=C/c1ccco1,3,i,i,.,.,i
COc1ccc(/C=C2\C(=O)NC(=S)N(C)C2=O)cc1C,-10,i,i,.,i,i
C[n+]1c(-c2ccccc2)cc(CCCCc2cc(-c3ccccc3)[n+](C)c(-c3ccccc3)c2)cc1-c1ccccc1,-21,7*,i,0.76,i,i
CCOC(=O)c1c(C)[nH]c(C)c1C(=O)C(Cc1ccccc1)N(C)C (stereo unspecified),-10,i,i,.,i,i
CCOc1ccc(-n2c(O)c(/C=C3\C=Nc4ccccc43)c(=O)[nH]c2=O)cc1,-5,9*,i,.,i,i
CN(C)S(=O)(=O)c1cc(NC(=O)COC(=O)Cc2ccccc2)ccc1Cl,-5,6*,i,-1.8,i,i
CSc1ccc(C(=O)C2CCCN(Cc3cccnc3)C2)cc1 (stereo unspecified),-8,i,i,-0.83,i,i
COc1ccc(C(=O)N2C[C@H]3C[C@@H](C2)c2cccc(=O)n2C3)cc1OC,-7,i,i,.,i,i
COc1ccc(NC(c2ccccc2F)P(=O)(Oc2ccccc2)Oc2ccccc2)cc1 (stereo unspecified),-14,i,i,-0.69,i,i
CN1C(=O)N(C)C(=O)C(NS(=O)(=O)c2ccc(N)cc2)(c2ccccc2)C1=O,.,.,.,.,i,.
Nc1ccccc1-[n+]1c(-c2ccccc2)cc(-c2ccccc2)cc1-c1ccccc1,-17,7*,i,-0.61,i,i
O=c1[nH]c(O)c(/C=C2/C=CC(c3cc(Cl)ccc3Cl)=N2)c(=O)[nH]1,7.2*,i,i,.,i,i
COc1ccc(-c2cc(-c3ccccc3)[n+](C)c(-c3ccccc3)c2)cc1,-28,12*,i,0.013,i,i
Cc1ccc(-c2cc(-c3ccccc3)cc(-c3ccccc3)[n+]2-c2ccc(C(=O)O)cc2)cc1,-3,i,i,.,i,i
CC1=Nc2ccccc2/C1=C/c1c(O)[nH]c(=O)[nH]c1=O,-2,i,i,.,i,i
SMILES,hERG protect,KCNQ1 block,KCNQ1 pot,KCC2 mod,KCNK3 inh,KCNK9 inh
Nc1ccc(S(=O)(=O)N2CCCCC2c2cccnc2)cc1 (stereo unspecified),-3,i,i,.,i,i
CC(C)(C)c1ccc(CSc2cnn(C(C)(C)C)c(=O)c2Cl)cc1,-15,11*,i,.,i,i
CCCC1CCCCC12C(=O)NC(=O)NC2=O (stereo unspecified),.,.,.,.,i,.
Cc1ccc(-c2cc(-c3ccc(C)cc3)[n+](-c3ccc(C(=O)O)cc3)c(-c3ccc(C)cc3)c2)cc1,-2,i,i,.,i,i
Oc1ccc(C(=C(Cl)Cl)c2ccc(O)cc2)cc1,-20,6*,i,.,.,i
O=S(=O)(c1ccccc1)N1CCCCC1c1cccnc1 (stereo unspecified),8.4*,i,i,.,i,i
